Rows were chosen to be rich in hits. Some 1.9% of all compounds tested hit in one or more screens of this group.
ROMK primary = modulates human ROMK potassium channel activity. Tet-inducible ROMK, thallium flux fluorescence; actives lie on both sides. B-score at 10 µM. 130,000 compounds, 2% hits. P48048;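 active = signal ratio slope over the read window, or its plate-corrected B-score, at least 3 SD from the plate mean, either direction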;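 also: B-score of the F/F0 ratio slope over 7 to 12 s after thallium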
Target sequence (P48048 whole entry, looked up): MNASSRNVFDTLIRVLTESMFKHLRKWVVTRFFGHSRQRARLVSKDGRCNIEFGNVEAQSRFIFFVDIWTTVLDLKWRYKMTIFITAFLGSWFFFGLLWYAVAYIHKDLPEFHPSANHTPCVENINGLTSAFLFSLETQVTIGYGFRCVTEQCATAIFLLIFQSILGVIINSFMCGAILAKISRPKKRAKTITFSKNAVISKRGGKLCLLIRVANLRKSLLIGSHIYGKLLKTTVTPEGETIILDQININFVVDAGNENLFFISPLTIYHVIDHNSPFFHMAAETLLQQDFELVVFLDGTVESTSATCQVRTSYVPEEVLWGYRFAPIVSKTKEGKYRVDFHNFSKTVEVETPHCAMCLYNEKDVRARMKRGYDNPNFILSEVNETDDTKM
b-catenin transl = modulators of beta-catenin nuclear translocation | HeLa beta-catenin nuclear translocation, immunofluorescence imaging | nuclear translocation activity, % at 5 µM | 190,000 compounds, 0.3% hits | AID 1665;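 active = nuclear translocation activity above 50% at 5 µM, with a well cell count of 50 or more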;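 also: per-cell ratio of nuclear to cytoplasmic median beta-catenin stain intensity; plate controls were DMSO negative control for no effect and GSK-3 inhibitor IX positive control for full effect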
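Technique: fluorescence imaging of beta-catenin antibody stain plus DAPI / Material: human HeLa cell line / Incubation: compound treatment 24 h, 37°C, 5% CO2 / Read-out basis: % activation of per-cell nuclear versus cytoplasmic median beta-catenin signal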
MT stabilize HCS = stabilizes microtubules in HeLa cells | 200,000 compounds, 0.83% hits | % tubulin-high responders, % at 10 µM | HeLa tubulin immunostaining HCS, 24 h; share of cells brighter than vehicle mean+2SD;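 active = plate Z-score above 3 for both tubulin-high and condensed-nucleus cell shares, with cell loss under 80%, at 10 µM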;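 also: anti alpha tubulin signal scored within the nucleus-defined area of each cell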
Numbers without * were called inactive; nt = not tested or not shown.

SMILES	ROMK primary	b-catenin transl	MT stabilize HCS
COC(=O)C(C)(C)ONC(=O)Nc1ccc(C)cc1	-0.41	-1	3
Cc1sc2nc(CN3CCOCC3)[nH]c(=S)c2c1C	8.6*	2	3
Cc1ccc(/C=N/NC(=O)c2ccc3c(c2)OCCO3)s1	nt	66*	nt
CS(=O)(=O)N1CCC(C(=O)Nc2ccccc2)CC1	-0.11	-2	2
COc1ccc(CNCC(=O)Nc2ccccc2-n2cccc2)cc1	1.5	43	33*
COC(=O)NC(=S)Nc1ccc(Oc2ccc(Cl)cc2Cl)c(Cl)c1	0.73	-3	26*
CCOC(=O)c1c(NC(=O)c2ccco2)sc2c1CCCCC2	0.031	0	3
CC1=CC(C)(C)[N+](C)=CN1c1ccccc1	-0.057	nt	6
Cc1c(Cc2ccc3c(c2)OCO3)sc(NC(=O)c2ccccc2)c1C(N)=O	0.033	0	6
CC1CCc2c(sc3ncn(CC(=O)N4CCCCC4)c(=O)c23)C1 (centres undefined)	-0.83	-2	3
COC(=O)CCC(=O)NC(=S)Nc1sc(C)c(C)c1C(N)=O	1.1	1	21*
CCOC(=O)N1CCC2(CC1)C(C#N)=C(N)OC1=C2C(=O)CC(C)C1 (centres undefined)	nt	0	2
CCN1/C(=C/c2ccc3cc(C)ccc3[n+]2CC)Sc2cc(C)ccc21	nt	3	4
COc1cccc(N2CC(O)=C(c3nc4ccccc4c(=O)[nH]3)C2=N)c1	2.6	109*	26*
COc1ccc(CNCC(=O)Nc2cccc(S(N)(=O)=O)c2)cc1	0.062	0	4
COc1ccc(/C=C/C(=O)OCC(=O)Nc2ccc(Cl)c(S(=O)(=O)N(C)C)c2)cc1OC	-0.78	-2	2
CC(=O)c1cc2c(cc1NS(=O)(=O)c1ccc3c(c1)OCCO3)OCO2	nt	-8	2
CN1c2ccccc2C(C)(C)C12C=Nc1c(ccc3ccccc13)O2 (centres undefined)	nt	1	2
CN(C)CCCN(C(=O)COc1ccccc1)c1nc2c(F)cccc2s1	-0.34	1	2
Cc1ccc(S(=O)(=O)Nc2ccccc2-c2ccccc2)cc1	nt	62*	36*
O=C(Cc1ccccc1)N/N=C/c1ccc2cccc(O)c2n1	-0.38	-1	3
C/C(=N\NC(=O)COc1ccc(C(C)(C)C)cc1)c1ccc(N2CCOCC2)cc1	nt	-3	1
CCN(CC(=O)Nc1ccccc1-c1ccccc1)Cc1nc2ccccc2c(=O)[nH]1	0.068	20	25*
Cc1ccc2nsnc2c1NS(=O)(=O)c1c(C)ccc2nsnc12	0.81	-9	1
COc1cccc(C2=CC(c3cccc(OC)c3OC)n3nnnc3N2)c1 (centres undefined)	nt	0	23*
SMILES	ROMK primary	b-catenin transl	MT stabilize HCS
COc1ccc(CC(=O)N2N=C(c3ccncc3)CC2(O)C(F)(F)F)cc1 (centres undefined)	nt	12	15*
C=CCNC(=O)C1CC(=O)N(c2ccc(OCC(=O)Nc3ccccc3)cc2)C1 (centres undefined)	0.79	nt	3
COc1cccc(C2=CC(c3cc(OC)ccc3OC)n3nnnc3N2)c1 (centres undefined)	nt	-2	27*
CN(C(=O)Nc1cnccc1C(F)(F)F)C1CCCCC1	nt	-2	nt
C/C(=N\NC(=O)CC1N=C(Cc2ccccc2)NNC1=O)c1ccc(C)cc1 (centres undefined)	nt	0	31*
COC(=O)C1=C(C)N(CCc2cc(OC)c(OC)c(OC)c2)C(=O)N[C@H]1c1ccc(Br)cc1	-0.12	nt	2
CCOC(=O)CS(=O)(=O)c1nc(-c2ccc(F)cc2)cc(C(F)(F)F)n1	nt	0	4
O=C1/C(=C/c2cccnc2)CCc2c1[nH]c1ccccc21	nt	0	4
Cc1ccc(-c2cc(C(=O)Nc3ccc(S(=O)(=O)Nc4cc(C)on4)cc3)c3ccccc3n2)c(C)c1	1.9	0	3
CCOC(=O)c1c(C)[nH]c(C(=O)COC(=O)c2ccc(O)cc2)c1C	nt	-2	nt
CN(C)c1cc(-c2ccccc2)nc(N)n1	nt	nt	13*
CCOC(=O)C1CCN(C(=O)c2sccc2Cl)CC1	nt	-1	nt
COC(=O)C1(NC(=O)NC2CCCCC2)CCCCC1	nt	-2	nt
O=C1OCC2=C1C(c1ccc(F)cc1)c1cc3c(cc1N2)OCO3 (centres undefined)	2.8*	74*	7
Cc1cc(/C=N/NC(=O)c2ccncc2)c(C)n1-c1cccc(C(F)(F)F)c1	nt	-6	nt
COC(=O)c1cc(=O)n2c(sc3ccccc32)c1C#N	nt	1	nt
CCCCN(CCCC)C(=S)NC(=O)c1ccccc1Cl	2.7*	-3	3
COc1ccc(NC(=O)CCC(=O)c2cccs2)cc1S(=O)(=O)Nc1ccc(Cl)cc1	nt	20	17*
CCS(=O)(=O)Nc1ccc(C2=NN(C(=S)Nc3ccccc3)C(c3ccco3)C2)cc1 (centres undefined)	nt	0	22*
Cc1cccc(OCc2n[nH]c(=S)n2C2CCCCC2)c1	-0.059	2	32*
Cc1cc2c3c(c1)C1(C(=O)N3C(C)(C)CC2C)C(C#N)=C(N)Oc2n[nH]c(C)c21 (centres undefined)	nt	nt	17*
CCn1c(C)nc2cc(C(=O)N/N=C/c3ccc(OC)c(O)c3)ccc21	nt	nt	4
CCOC(=O)C1CCN(Cc2cnc(Oc3ccc(C(C)(C)C)cc3)s2)CC1	nt	1	1
Cc1cc2nccc(-c3cccnc3)n2n1	-0.56	-3	4
Cc1cccc(NC(=O)CSc2nnc(Cc3ccccc3)o2)c1	-0.73	1	3
SMILES	ROMK primary	b-catenin transl	MT stabilize HCS
COC(=O)/C=C1/SC(=Nc2ccc(C)cc2C)NC1=O	1.2	1	3
Cc1cccc(C)c1OCCNC(=O)C(=O)NCc1ccco1	2.5	59*	11
COc1cc(NC(=S)NC(=O)c2ccccc2F)ccc1NC(=O)c1ccco1	nt	0	15*
O=C(CCS(=O)(=O)c1ccccc1)Nc1nccs1	nt	nt	1
O=C(O)COc1ccccc1/C=N/NC(=O)CSc1nnc(SCc2ccccc2)s1	-0.37	0	nt
Cc1sc2nc(SCC(=O)N(C)C)[nH]c(=O)c2c1C	-0.039	0	4
O=C(c1ccc(Br)cc1)N(c1ccccn1)C1CCCCC1	nt	-1	nt
Cc1ccc(NC(=O)CN(C)c2ccc(S(=O)(=O)N3CCCC3)cn2)cc1	-0.95	-1	6
CC(NC(=O)N(Cc1ccccc1)Cc1ccc2c(c1)OCO2)(C(F)(F)F)C(F)(F)F	nt	nt	3
C=CCN=C1S/C(=C/c2cccc([N+](=O)[O-])c2)C(=O)N1CC=C	nt	1	nt
COc1cc(CC(=O)OCC(=O)c2ccc3c(c2)OCCO3)cc(OC)c1OC	0.58	158*	17*

Assay outcomes from PubChem.
